# Laboratory results published in PubChem BioAssay.
# A number with no mark means an inactive call. Records with an inconclusive call do not appear. Calls of active or inactive are those of the source.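 How the source made its calls, unless noted: active means inhibition over a set limit, the all-compound mean plus 3 SD, in both replicate runs; inconclusive means over that limit in just one replicate run; inactive means at or under that limit in both runs.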
# What was measured:
# [1] = S. cerevisiae growth inhibition in permissive medium (OD615), pilot counter-assay for S. cerevisiae lifespan shortening project, permissive growth control (AID 705;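 active means growth inhibition above 25% in both replicates, a cutoff set 3 SD above the mean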); settings: OD615, 24 h, at 10 µM, stronger effect = higher value
# Procedure, shortened: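 System: S. cerevisiae with engineered DeaD lifespan system. Medium: SC raffinose/galactose permissive medium. Doses: single compound dose of 10 µM, 0.25% DMSO final. Schedule: 24 h exposure, 30 °C. Measured by: OD615 turbidity read. Read-out: growth inhibition.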
# [2] = S. cerevisiae growth inhibition in restrictive medium, OD615, pilot screen, restrictive growth control, yeast lifespan reduction project (AID 706;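 active means growth inhibition above a set limit, 3 SD over mean compound inhibition, in both replicates, cut at about 43% in these data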;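 further: modified DeaD lifespan yeast strain shifted to restrictive glucose medium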); settings: OD615, 48 h, at 10 µM, stronger effect = higher value
# Procedure, shortened: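 Assay system – genetically modified Saccharomyces cerevisiae, DeaD replicative lifespan assay strain · Medium – CSMM-D glucose medium · Doses – 10 µM compound, 0.25% DMSO · Times – 4 h pre-incubation, 48 h exposure at 30 °C · Signal – optical density at 615 nm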
# [3] = doxorubicin toxicity protection in MRP-1 cells – H69AR cells, CellTiter-Glo, duplicate, MRP-1 activator project, pilot screen (AID 807;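 active means viability increase at or above a cutoff of the median across tested compounds plus 3 SD, cut at about 8.5% in these data, passing the limit was not always enough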;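 further: compound pretreatment 18-22 h then 72 h combined with doxorubicin; 0% = doxorubicin alone and 100% = vehicle without doxorubicin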); settings: H69AR viability with doxorubicin, CellTiter-Glo luminescence; at 10 µM; stronger effect = higher value
# [4] = viability of HCT116 without oncogenic beta-catenin – human colon tumor cells, pilot screen (AID 823;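 active means cell viability at or below a set limit in both duplicate runs, the limit being the all-compound median minus 4 SD, cut at about 23% in these data, passing the limit was not always enough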;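 further: 0% = wells killed by 20 µM Hyamine and 100% = untreated DMSO cell wells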); settings: HCT116 beta-catenin knockout viability, CellTiter-Glo, 60 h; at 10 µM; stronger effect = lower value
# [5] = viability of PTEN-null HCT116 cells – cell-based, HCT116 clonal line, CellTiter-Glo, pilot screen (AID 824;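 active means viability at or below 27.92% in each of two runs, the all-compound median minus 4 SD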;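 further: 0% = 20 µM Hyamine control and 100% = vehicle cell control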); settings: HCT116 PTEN-deleted viability, 60 h, at 10 µM, stronger effect = lower value
# [6] = RAM pathway blockade in budding yeast – dse1pr::URA3 reporter, 5-FOA selection, pilot screen (AID 869);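 further: 0% = DMSO wells with no growth and 100% = 10 µM 1-NA-PP1 with full growth; RAM network block rescues cells from 5-FOA so hits raise OD615 growth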; settings: S. cerevisiae dse1pr::URA3 5-FOA growth, OD615, 2 d; at 10 µM; stronger effect = higher value; strain carries analog-sensitive mutant Cbk1 kinase
# [7] = RAM signaling pathway blockade in yeast – S. cerevisiae, Pdr1DBD-CYC8 efflux-inhibited sensitized strain, primary screen (AID 1298;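 active means RAM network inhibition above 8.4% in each of two replicates, 3 SD over the compound average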;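 further: 0% = DMSO untreated cells without growth and 100% = 10 µM 1-NA-PP1 full growth; higher means more yeast growth rescued from 5-FOA killing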); settings: S. cerevisiae cbk1-as DSE1-URA3 strain, 5-FOA growth OD615, 2 d; at 50 µM; stronger effect = higher value
SMILES,growth inhibition [1] [%],growth inhibition [2],viability increase [3] [%],viability [4] [%],viability [5] [%],inhibition [6] [%],RAM network inhibition [7] [%]
O=C(Cn1cnc2c(nnn2-c2ccccc2)c1=O)NCC1CCCO1 (stereo not drawn),-6.44,8.14%,-2.94,100,94.3,1.41,1.65
O=C(NCc1ccc2c(c1)OCO2)c1ccc(NC(=O)C2CCCO2)cc1 (stereo not drawn),-11,-20.2%,-2.17,102,103,3.76,4.81
Cn1c(Cn2c(=O)sc3ccccc32)nnc1SCC(=O)Nc1ccc2c(c1)OCO2,-1.55,7.6%,-5.8,105,99.6,2.34,3.46
Nc1nc(SCC(=O)NCCCO)nc2sc3c(c12)CCC3,-8.84,-4.31%,-1.44,96.1,94,1.44,0.31
CN1CCc2c(sc(NC(=O)c3ccc(S(=O)(=O)N4CCOCC4)cc3)c2C(N)=O)C1,-5.07,-4.6%,-0.65,111,103,-0.19,7.28
Cc1csc2ncc(C(=O)Nc3ccc4c(c3)OCCO4)c(=O)n12,-13.1,-17.3%,-2.34,102,97.5,2.96,6.97
Cc1ccc(C(=O)CSC2=NC(N)=C(C#N)C3(CCCCC3)C2C(N)=O)cc1 (stereo not drawn),17.7,51% (active),-4.6,89.6,97.6,0.27,9.3
CC(C)C(=O)N=c1sc2cc(F)cc(F)c2n1C,-9.84,-0.65%,-1.28,94.1,99,0.01,0.96
CCC(C)NC(=O)C(Cc1ccccc1)n1cccc1 (stereo not drawn),-9.66,-6.93%,0.42,101,88.4,-0.195,3
O=C(NC1CCCCC1)c1ccc(Br)o1,-5.84,-1.68%,-1.9,102,102,0.915,3.82
COc1ccc(OCc2nnc3n2N=C(c2ccc(OC)cc2)CS3)cc1,7.92,57.4% (active),-2.84,69.9,66.4,2.15,7.82
Cc1ccc(-c2nc(CS(=O)CC(=O)NC3CCCC3)c(C)o2)cc1 (stereo not drawn),5.52,2.53%,-4.16,92.9,91.4,1.08,5.29
CCCN1Cc2cccc(C(=O)Nc3ccc4c(c3)OCCO4)c2C1=O,0.22,-5.64%,0.47,106,97.2,1.35,2.75
O=C(NCCc1ccccc1)c1ccc(Br)o1,-7.62,1.48%,0.4,104,103,0.77,1.44
O=C(O)C1C2C=CC(C2)C1C(=O)NCc1ccc2c(c1)OCO2 (stereo not drawn),-3.23,-1.14%,-1.9,94.6,90.6,2.08,2.65
CCOc1ccc(N(CC(=O)Nc2cccc(F)c2)S(=O)(=O)c2c(C)noc2C)cc1,-3.51,-8.12%,-5.24,66.5,56.2,3.33,5.5
COc1ccc(OC)c2sc(NC(=O)c3ccc(Br)s3)nc12,-1.73,-13%,-3.64,85.1,59.5,2.71,2.69
O=C1c2ccccc2C(Nc2ccc3c(c2)OCCO3)N1c1ccc(Cl)cn1 (stereo not drawn),-12.2,3.92%,1.76,81.7,75.2,1.83,9.61
Cc1ccc(S(=O)(=O)/N=C/c2ccco2)cc1,-11.7,-12.3%,-1.73,105,100,0.625,6.25
COc1cccc(N(CC(=O)Nc2cccc(C(C)=O)c2)S(C)(=O)=O)c1,-9.21,-2.52%,-0.61,101,93.7,1.08,5.87
C=CC(C)Sc1nc2c(c(=O)n(C)c(=O)n2C)n1Cc1ccccc1Cl (stereo not drawn),-3.12,-2.02%,-3.37,100,99.3,0.785,5.22
O=C(c1cc(-c2ccc(Cl)c(Cl)c2)on1)N1CCCC1,-5.55,0.315%,4.2,111,102,1.99,1.27
CCOC(=O)N1CCC(NC(=O)Cn2nc(Cc3ccncc3)c3ccccc3c2=O)CC1,-6.68,3.71%,-0.79,94,95.7,-0.58,0.52
CCC(C)NC(=O)CS(=O)Cc1nc(-c2cccc(OC)c2)oc1C (stereo not drawn),-12.5,-1.45%,-1.45,98,94.5,1.23,4.44
